Test results as given in ChEMBL document CHEMBL4325904 (Eur J Med Chem, 2019).
Calls of active or inactive are those of the source. The calls are words filed in the database; no cut-off is given here.

Tests used:
Histone deacetylase 7 = biological target: T1, Histone deacetylase 7 (Homo sapiens, UniProt Q8WUI4); experiment: Inhibition of recombinant N-terminal GST-tagged human HDAC7 (518 to 991 residues) expressed in Baculovirus infected insect cells using Boc-K(Ac)-AMC as substrate by fluorimetric assay
T1 sequence (Q8WUI4 whole entry): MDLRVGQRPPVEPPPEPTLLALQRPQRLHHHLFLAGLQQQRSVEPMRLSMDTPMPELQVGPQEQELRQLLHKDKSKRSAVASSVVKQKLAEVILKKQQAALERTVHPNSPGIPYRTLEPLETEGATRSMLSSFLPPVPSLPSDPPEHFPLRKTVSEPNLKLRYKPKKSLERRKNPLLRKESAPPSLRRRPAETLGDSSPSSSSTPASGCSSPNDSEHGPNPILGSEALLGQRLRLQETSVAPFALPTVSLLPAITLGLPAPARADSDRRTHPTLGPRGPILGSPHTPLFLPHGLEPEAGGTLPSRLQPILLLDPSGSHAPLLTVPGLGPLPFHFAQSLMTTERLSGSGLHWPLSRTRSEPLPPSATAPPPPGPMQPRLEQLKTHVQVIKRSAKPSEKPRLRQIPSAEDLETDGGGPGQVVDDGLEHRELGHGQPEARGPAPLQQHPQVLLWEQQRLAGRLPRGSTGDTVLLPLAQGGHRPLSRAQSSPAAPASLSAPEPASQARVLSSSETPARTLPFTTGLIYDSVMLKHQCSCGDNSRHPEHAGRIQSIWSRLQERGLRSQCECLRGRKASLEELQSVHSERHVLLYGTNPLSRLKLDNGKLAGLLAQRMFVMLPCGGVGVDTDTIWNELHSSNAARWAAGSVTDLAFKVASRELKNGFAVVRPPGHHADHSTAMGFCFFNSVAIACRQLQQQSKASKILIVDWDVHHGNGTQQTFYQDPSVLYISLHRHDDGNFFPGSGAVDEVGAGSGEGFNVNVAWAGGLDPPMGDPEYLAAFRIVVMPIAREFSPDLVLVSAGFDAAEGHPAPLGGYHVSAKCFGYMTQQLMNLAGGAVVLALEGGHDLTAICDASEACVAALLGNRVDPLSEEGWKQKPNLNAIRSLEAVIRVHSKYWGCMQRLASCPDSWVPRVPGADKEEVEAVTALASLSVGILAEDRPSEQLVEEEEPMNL

Homo sapiens = species: Homo sapiens; experiment: Selectivity ratio of IC50 for recombinant C-terminal His-tagged human HDAC5 (656 to 1122 residues) to IC50 for recombinant N-terminal GST-tagged human HDAC6 (1 to 1215 residues)
A549 = experiment: Induction of morphological changes in human A549 cells assessed as increase in protrusions of the membrane at 10 uM after 20 mins by naphthalimide/Lysotracker Deep Red dye-based inverted light fluorescence confocal microscopic analysis; type: functional, cell-based
How it was run: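 A549 cells exposed to compound at 10 µM for 20 minutes, then imaged by confocal microscopy (λex 405 nm, λem 460–560 nm); membrane protrusions (blebbing) recorded.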

Kasumi 1 = experiment: Potency index, ratio of scriptaid IC50 to test compound IC50 for human Kasumi-1 cells; type: functional

Structure (SMILES) | IC50 (Histone deacetylase 7) [µM] | Ratio IC50 (Homo sapiens) | Activity (A549) | Ratio IC50 (Kasumi 1)
O=C(CCCCCN1C(=O)c2cccc3c(NCc4ccccc4)ccc(c23)C1=O)NO | 3.2 | 970 | Active | –
CCCNc1ccc2c3c(cccc13)C(=O)N(CCCCCC(=O)NO)C2=O | 9.4 | 1100 | – | 5
